The species entered for test [1] is Homo sapiens. Nature of the test: Selectivity ratio of Ki for human acetylcholine esterase to Ki for human butyrylcholine esterase.
Test [2] concerns the target Cholinesterase (Homo sapiens, UniProt P06276). Nature of the test: Inhibition of human butyrylcholine esterase.
The target of test [3] is T1, Acetylcholinesterase (Homo sapiens, UniProt P22303). Nature of the test: Inhibition of human acetylcholine esterase.
For test [4], the target named is T2, Amyloid-beta precursor protein (Homo sapiens, UniProt P05067). Nature of the test: Inhibition of amyloid beta (1 to 42) aggregation (unknown origin) at 5 uM by ThT-based fluorescence assay.
T2 sequence (P05067 whole entry): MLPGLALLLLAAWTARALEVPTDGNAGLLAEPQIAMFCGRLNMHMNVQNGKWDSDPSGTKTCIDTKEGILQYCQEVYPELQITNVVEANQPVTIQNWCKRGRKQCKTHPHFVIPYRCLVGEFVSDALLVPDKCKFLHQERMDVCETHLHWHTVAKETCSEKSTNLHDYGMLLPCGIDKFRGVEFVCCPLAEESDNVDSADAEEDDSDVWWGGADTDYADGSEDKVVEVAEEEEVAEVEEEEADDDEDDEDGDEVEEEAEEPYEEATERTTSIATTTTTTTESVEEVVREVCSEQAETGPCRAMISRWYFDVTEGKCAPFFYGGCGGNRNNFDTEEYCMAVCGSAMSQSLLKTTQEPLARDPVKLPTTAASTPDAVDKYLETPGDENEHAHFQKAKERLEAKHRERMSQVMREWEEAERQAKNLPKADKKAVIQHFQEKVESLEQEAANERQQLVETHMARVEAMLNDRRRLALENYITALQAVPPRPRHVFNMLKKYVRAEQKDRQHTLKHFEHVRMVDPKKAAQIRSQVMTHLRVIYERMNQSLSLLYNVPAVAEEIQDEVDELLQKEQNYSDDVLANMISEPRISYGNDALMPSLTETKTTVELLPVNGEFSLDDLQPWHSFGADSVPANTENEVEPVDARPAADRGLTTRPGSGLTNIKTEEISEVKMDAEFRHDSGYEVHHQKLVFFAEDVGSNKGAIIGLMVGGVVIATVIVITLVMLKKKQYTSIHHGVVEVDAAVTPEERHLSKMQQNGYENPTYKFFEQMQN
In test [5] the target is T2, Amyloid-beta precursor protein. Nature of the test: Inhibition of amyloid beta (1 to 42) oligomerization (unknown origin) assessed as depletion of higher molecular weight oligomers formation at 200 to 500 uM by capillary electrophoresis method. Particulars: TDE = time-dependent effect.
For test [6] the target is unchanged. Nature of the test: Inhibition of amyloid beta (1 to 42) oligomerization (unknown origin) assessed as stable smaller oligomer formation at 500 uM after 24 hrs by capillary electrophoresis method.
For test [7] the target is unchanged. Nature of the test: Inhibition of amyloid beta (1 to 42) oligomerization (unknown origin) assessed as inhibition of toxic aggregate formation at 500 uM after 24 hrs by capillary electrophoresis method.
The target is the same in test [8]. Nature of the test: Inhibition of amyloid beta (1 to 42) oligomerization (unknown origin) assessed as amorphous aggregates formation at 50 to 500 uM by transmission electron microscopy. In a few lines:
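Aβ1-42 samples were imaged by transmission electron microscopy with 50 µM test compound added, n = 2.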

The target is the same in test [9]. Nature of the test: Inhibition of amyloid beta (1 to 42) oligomerization (unknown origin) assessed as disaggregation of toxic oligomers and precipitation at 200 to 500 uM by transmission electron microscopy relative to control.
The target is the same in test [10]. Nature of the test: Inhibition of amyloid beta (1 to 42) oligomerization (unknown origin) assessed as oligomer stabilization at 200 uM after 2 days by capillary electrophoresis method.
Test [11] shares this target. Nature of the test: Inhibition of amyloid beta (1 to 42) oligomerization (unknown origin) assessed as oligomer stabilization at 200 uM after 6 hrs by capillary electrophoresis method.
Test [12] has the same target. Nature of the test: Inhibition of amyloid beta (1 to 42) oligomerization (unknown origin) assessed as oligomer stabilization at 200 uM measured immediately by capillary electrophoresis method.
For test [13] the target is unchanged. Nature of the test: Inhibition of amyloid beta (1 to 42) oligomerization (unknown origin) assessed as depletion of higher molecular weight oligomers after 6 hrs to 2 days by capillary electrophoresis method.
The target in test [14] is T1, Acetylcholinesterase. Nature of the test: Inhibition of human acetylcholine esterase-induced amyloid beta (1 to 40) aggregation at 100 uM by ThT-based fluorescence assay.
The target in test [15] is T1, Acetylcholinesterase. Nature of the test: Inhibition of human acetylcholine esterase-induced amyloid beta (1 to 40) aggregation by ThT-based fluorescence assay.
Test [16] addresses T2, Amyloid-beta precursor protein. Nature of the test: Inhibition of amyloid beta (1 to 42) aggregation (unknown origin) after 24 hrs by ThT-based fluorescence assay.

From ChEMBL document CHEMBL3098022, “Multifunctional cholinesterase and amyloid Beta fibrillization modulators. Synthesis and biological investigation” (ACS Med Chem Lett, 2013) come the findings set out here.

The structures appear in SMILES notation. Activity calls are given as the source filed them. No cut-off for these calls is given here.

A word on the Ki: it is a dissociation constant, usually derived from enzyme kinetics or from competition with a known ligand. The inhibition is the share of the control response that was lost under treatment. By IC50 is commonly meant the point on the concentration scale where inhibition reaches its midpoint. Higher therefore signals a need for much substance.

Sequence of Cholinesterase (P06276 whole entry): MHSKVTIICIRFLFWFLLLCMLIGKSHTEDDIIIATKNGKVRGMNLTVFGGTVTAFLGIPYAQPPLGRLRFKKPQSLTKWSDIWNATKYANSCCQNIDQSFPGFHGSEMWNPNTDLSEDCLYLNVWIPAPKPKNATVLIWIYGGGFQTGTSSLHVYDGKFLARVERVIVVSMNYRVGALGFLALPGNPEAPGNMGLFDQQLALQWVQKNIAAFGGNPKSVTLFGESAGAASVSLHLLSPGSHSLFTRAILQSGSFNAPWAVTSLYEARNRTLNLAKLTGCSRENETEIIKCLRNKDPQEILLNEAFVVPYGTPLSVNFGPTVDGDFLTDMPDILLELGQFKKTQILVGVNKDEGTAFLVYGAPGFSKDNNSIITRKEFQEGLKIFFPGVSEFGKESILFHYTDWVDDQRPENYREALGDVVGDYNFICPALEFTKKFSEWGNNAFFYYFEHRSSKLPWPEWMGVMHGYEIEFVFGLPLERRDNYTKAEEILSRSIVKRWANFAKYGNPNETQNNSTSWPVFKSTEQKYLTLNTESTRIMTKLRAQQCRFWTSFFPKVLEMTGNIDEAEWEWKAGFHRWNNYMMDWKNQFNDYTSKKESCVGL
T1 sequence (P22303 whole entry): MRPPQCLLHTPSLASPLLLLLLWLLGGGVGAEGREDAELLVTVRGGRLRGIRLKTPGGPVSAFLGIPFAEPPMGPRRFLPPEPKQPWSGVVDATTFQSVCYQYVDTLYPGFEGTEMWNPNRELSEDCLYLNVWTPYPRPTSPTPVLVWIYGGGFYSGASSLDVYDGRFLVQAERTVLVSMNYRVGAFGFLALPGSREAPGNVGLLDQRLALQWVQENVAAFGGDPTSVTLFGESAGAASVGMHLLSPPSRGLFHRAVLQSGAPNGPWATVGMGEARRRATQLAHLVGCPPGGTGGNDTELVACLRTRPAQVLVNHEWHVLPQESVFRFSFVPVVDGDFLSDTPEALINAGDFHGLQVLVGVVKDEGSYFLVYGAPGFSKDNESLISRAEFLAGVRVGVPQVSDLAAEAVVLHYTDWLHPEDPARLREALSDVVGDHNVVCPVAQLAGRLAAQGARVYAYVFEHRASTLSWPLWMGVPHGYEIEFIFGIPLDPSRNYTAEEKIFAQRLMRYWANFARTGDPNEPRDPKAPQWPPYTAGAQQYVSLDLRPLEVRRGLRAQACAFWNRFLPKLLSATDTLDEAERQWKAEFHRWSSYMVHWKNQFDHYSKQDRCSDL

`O=[N+]([O-])c1cccc2c(NCCCCCCCCNc3c4c(nc5ccccc35)CCCC4)c3c(nc12)CCCC3`: the Ratio Ki in test [1] turned out to be 13. Moreover, the inhibition constant (Ki) amounted to 0.06 nM in test [2] and 0.78 nM in test [3].
`c1ccc2c(NCCCCCCCNc3c4c(nc5ccccc35)CCCC4)c3c(nc2c1)CCCC3` showed an inhibition in test [4] of 8.4%.
Regarding `O=C(CC[C@H](NC(=O)CNC(=O)OCc1ccccc1)C(=O)N[C@@H](Cc1ccccc1)C(=O)OCc1ccccc1)NCC(=O)Nc1cccc2c(NCCCCCCCCNc3c4c(nc5ccccc35)CCCC4)c3c(nc12)CCCC3`, the inhibition result is “tde” in [5]; 87.2% in test [11]; 82.5% in [12]; “Dose-dependent effect” in test [13]; 26% in test [14]; 81% in test [4]. Further, the inhibition entry in [6], in [7], in test [8], in test [9] and in test [10] was “Active” in each case. In addition, the Ratio Ki in test [1] worked out at 0.038. Also, the figures for the inhibitory constant (Ki) in [2] and in [3] were 40.9 nM and 1.92 nM, respectively.
For `Nc1cccc2c(NCCCCCCCCNc3c4c(nc5ccccc35)CCCC4)c3c(nc12)CCCC3`, the Ratio Ki in test [1] was found to be 0.028. Further, the figures for the inhibition constant (Ki) in [2] and in test [3] were 8.26 nM and 0.23 nM, respectively.
In test [14], `CN(CCCCNc1c2c(nc3ccccc13)CCCC2)CCCNc1c2c(nc3c(NC(=O)CNC(=O)CC[C@H](NC(=O)CNC(=O)OCc4ccccc4)C(=O)N[C@@H](Cc4ccccc4)C(=O)OCc4ccccc4)cccc13)CCCC2` had an inhibition of 42%. Also, the Ratio Ki in test [1] was determined as 0.081. The Ki in test [2] was found to be 61.8 nM; in test [3] it was 5.02 nM.
For `CN(CCCCNc1c2c(nc3c(NC(=O)CNC(=O)CC[C@H](NC(=O)CNC(=O)OCc4ccccc4)C(=O)N[C@@H](Cc4ccccc4)C(=O)OCc4ccccc4)cccc13)CCCC2)CCCNc1c2c(nc3ccccc13)CCCC2`, the half-inhibitory concentration (IC50) is 113000 nM in test [15] and 51000 nM in test [16]. In [14], this compound had an inhibition of 42%. Also, the Ratio Ki in test [1] is 0.07. In addition, the Ki in [2] was 21.3 nM; in test [3], 1.48 nM.
